The results in this text go back to ChEMBL document CHEMBL1770134, “Synthesis and in vitro activity of novel 1,2,4-triazolo[4,3-a]pyrimidine oxazolidinone antibacterial agents” (Bioorg Med Chem Lett, 2011).

The test system of series [1] is Staphylococcus aureus. As to the kind of experiment: Antibacterial activity against Staphylococcus aureus ATCC 25923. The format is functional.
Series [2] concerns Staphylococcus epidermidis. As to the kind of experiment: Antibacterial activity Staphylococcus epidermidis ATCC 12228. Type of series: functional.
In series [3] the test system is Escherichia coli. As to the kind of experiment: Antibacterial activity against Escherichia coli ATCC 25922. The format is functional.
Series [4] has as its system Staphylococcus aureus. As to the kind of experiment: Antibacterial activity against methicillin-resistant Staphylococcus aureus ATCC 43300. Type of series: functional. A digest of the protocol:
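MIC determined following CLSI guideline M07-A8 (2009) for dilution susceptibility testing of aerobically growing bacteria.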

Series [5] relates to Enterococcus faecalis. As to the kind of experiment: Antibacterial activity against Enterococcus faecalis ATCC 29212. The format is functional.
Series [6] deals with Staphylococcus epidermidis. As to the kind of experiment: Ratio of MIC for Linezolid to compound for Staphylococcus epidermidis ATCC 12228. The format is functional.
The subject of series [7] is Enterococcus faecalis. As to the kind of experiment: Ratio of MIC for Linezolid to compound for Enterococcus faecalis ATCC 29212. Type of series: functional.
The subject of series [8] is Liver. As to the kind of experiment: Metabolic stability in human liver microsomes assessed per gram of liver. Type of series: ADME, Microsome. On the technique in general: Microsomes from liver hold many membrane-bound enzymes, among them those of drug oxidation.
The target in series [9] is CYP3A4 (Homo sapiens, UniProt P08684). As to the kind of experiment: Inhibition of CYP3A4 at 10 uM. Type of series: ADME. In short, it runs like this: (§1)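 Recombinant CYP isoforms each incubated with its own fluorogenic substrate, which is turned into a fluorescent product; fluorescence read on a plate reader. Inhibition taken as concentration-dependent reduction of that fluorescence, with standard inhibitors, buffers and stop reagents from a commercial kit.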
Chain of CYP3A4 (P08684 whole entry, canonical isoform): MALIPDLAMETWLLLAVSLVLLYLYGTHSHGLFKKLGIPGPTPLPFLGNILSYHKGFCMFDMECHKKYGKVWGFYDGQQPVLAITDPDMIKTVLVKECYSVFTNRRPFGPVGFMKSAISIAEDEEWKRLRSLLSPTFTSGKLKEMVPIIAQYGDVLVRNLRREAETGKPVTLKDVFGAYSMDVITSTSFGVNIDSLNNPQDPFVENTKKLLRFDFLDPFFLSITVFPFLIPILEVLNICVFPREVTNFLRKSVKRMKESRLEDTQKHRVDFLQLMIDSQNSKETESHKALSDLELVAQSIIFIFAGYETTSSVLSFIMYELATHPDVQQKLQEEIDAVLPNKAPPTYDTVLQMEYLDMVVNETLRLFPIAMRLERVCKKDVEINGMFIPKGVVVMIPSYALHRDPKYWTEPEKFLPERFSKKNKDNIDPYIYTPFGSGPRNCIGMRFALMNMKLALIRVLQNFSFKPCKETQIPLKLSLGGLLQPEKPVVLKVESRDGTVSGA

Series [10] deals with CYP2D6 (Homo sapiens, UniProt P10635). As to the kind of experiment: Inhibition of CYP2D6 at 10 uM. Type of series: ADME. A digest of the protocol: as §1
Chain of CYP2D6 (P10635 whole entry): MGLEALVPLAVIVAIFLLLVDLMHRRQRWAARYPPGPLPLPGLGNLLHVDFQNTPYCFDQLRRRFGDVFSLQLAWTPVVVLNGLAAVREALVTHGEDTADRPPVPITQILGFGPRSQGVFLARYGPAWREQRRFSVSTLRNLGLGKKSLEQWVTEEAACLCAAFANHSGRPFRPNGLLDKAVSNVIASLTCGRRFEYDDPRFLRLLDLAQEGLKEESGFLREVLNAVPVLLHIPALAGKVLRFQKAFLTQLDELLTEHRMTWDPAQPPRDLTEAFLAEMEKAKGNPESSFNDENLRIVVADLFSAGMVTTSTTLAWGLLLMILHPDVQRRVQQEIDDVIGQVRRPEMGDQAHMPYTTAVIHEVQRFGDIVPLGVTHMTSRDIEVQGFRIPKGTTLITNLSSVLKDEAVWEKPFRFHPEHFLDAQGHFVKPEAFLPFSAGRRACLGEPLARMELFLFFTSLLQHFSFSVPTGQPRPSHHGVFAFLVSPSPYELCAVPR
The test system of series [11] is Staphylococcus aureus. As to the kind of experiment: Ratio of MIC for Linezolid to compound for Staphylococcus aureus ATCC 25923. Type of series: functional.
In series [12] the target is CYP2C19 (Homo sapiens, UniProt P33261). As to the kind of experiment: Inhibition of CYP2C19 at 10 uM. Type of series: ADME. A digest of the protocol:
as §1

Series [13] concerns the target CYP2C9 (Homo sapiens, UniProt P11712). As to the kind of experiment: Inhibition of CYP2C9 at 10 uM. The format is ADME. A digest of the protocol: as §1
In series [14] the target is T1, CYP1A2 (Homo sapiens, UniProt P05177).
T1 sequence (P05177 whole entry): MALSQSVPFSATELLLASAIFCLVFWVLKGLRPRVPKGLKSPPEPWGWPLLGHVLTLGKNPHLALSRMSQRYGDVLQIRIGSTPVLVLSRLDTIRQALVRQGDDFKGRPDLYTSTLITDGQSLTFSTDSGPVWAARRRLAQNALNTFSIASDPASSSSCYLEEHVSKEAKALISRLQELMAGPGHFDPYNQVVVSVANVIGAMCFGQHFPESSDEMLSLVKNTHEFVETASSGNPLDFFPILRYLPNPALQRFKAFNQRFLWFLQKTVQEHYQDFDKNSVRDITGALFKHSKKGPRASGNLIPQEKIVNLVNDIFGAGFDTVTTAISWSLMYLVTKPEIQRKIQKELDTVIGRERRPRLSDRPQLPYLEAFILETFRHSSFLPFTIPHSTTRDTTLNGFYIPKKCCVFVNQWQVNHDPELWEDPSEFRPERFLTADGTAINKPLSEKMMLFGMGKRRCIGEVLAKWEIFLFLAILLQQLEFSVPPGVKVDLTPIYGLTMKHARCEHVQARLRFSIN
As to the kind of experiment: Inhibition of CYP1A2 at 10 uM. Type of series: ADME. A digest of the protocol: as §1

Broadly, the MIC is the lowest concentration that inhibits growth of the organism. Read a low MIC as a more susceptible organism. Usually inhibition stands for the drop in the measured response relative to a control, in per cent. Low values mean little suppression, high ones strong suppression.

Converted amounts (≈) assume the structure as drawn. Bounds are passed on as bounds.

Chain of CYP2C19 (P33261 whole entry): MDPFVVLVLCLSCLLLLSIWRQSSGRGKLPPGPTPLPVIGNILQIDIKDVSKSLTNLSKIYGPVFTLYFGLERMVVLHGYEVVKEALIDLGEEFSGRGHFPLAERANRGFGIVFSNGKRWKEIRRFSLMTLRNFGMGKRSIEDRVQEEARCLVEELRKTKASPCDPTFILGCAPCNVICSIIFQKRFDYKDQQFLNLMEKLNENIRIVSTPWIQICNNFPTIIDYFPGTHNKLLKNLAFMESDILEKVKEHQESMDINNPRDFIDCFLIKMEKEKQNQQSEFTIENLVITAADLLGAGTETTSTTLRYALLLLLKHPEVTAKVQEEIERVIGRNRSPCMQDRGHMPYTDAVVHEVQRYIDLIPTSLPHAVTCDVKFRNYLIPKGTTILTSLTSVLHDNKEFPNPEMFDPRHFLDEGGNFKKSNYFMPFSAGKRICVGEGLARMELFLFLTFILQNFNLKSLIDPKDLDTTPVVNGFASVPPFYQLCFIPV
Chain of CYP2C9 (P11712 whole entry): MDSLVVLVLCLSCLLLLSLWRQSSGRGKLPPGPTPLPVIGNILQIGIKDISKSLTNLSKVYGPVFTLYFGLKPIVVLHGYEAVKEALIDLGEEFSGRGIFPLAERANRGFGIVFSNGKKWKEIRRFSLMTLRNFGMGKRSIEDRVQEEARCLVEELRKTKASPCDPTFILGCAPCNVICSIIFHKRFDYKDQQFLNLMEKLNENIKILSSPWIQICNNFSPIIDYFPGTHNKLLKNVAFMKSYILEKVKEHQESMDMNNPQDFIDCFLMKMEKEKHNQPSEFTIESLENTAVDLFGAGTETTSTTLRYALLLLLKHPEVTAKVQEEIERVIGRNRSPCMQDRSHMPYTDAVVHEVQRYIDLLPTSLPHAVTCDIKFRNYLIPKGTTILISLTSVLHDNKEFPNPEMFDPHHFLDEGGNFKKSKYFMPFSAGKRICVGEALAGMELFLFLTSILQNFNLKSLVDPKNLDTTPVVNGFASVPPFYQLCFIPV

For the compound `CC(C)CC(=O)NC[C@H]1CN(c2ccc(-c3nnc4ncccn34)cc2)C(=O)O1`, the MIC was more than 16 µg/mL in series [1]; 16 µg/mL (≈ 40.6 µM) in series [2]; more than 16 µg/mL in series [3]; 16 µg/mL (≈ 40.6 µM) in series [4]; more than 16 µg/mL in series [5].
As for `CCC(=S)NC[C@H]1CN(c2ccc(-c3nnc4ncccn34)cc2)C(=O)O1`, the MIC in series [1] is 4 µg/mL (≈ 10.5 µM); in [2], 2 µg/mL (≈ 5.23 µM); in [3] it was more than 16 µg/mL; in series [4], 2 µg/mL (≈ 5.23 µM); in [5] it was 4 µg/mL (≈ 10.5 µM).
Consider `O=C(NC[C@H]1CN(c2ccc(-c3nnc4ncccn34)cc2)C(=O)O1)C(Cl)Cl`, for which the MIC in series [1] was 4 µg/mL (≈ 9.5 µM); in [2], 4 µg/mL (≈ 9.5 µM); in series [3] it was more than 16 µg/mL; in series [4] it was 8 µg/mL (≈ 19 µM); in series [5] it was 8 µg/mL (≈ 19 µM).
Regarding `CCCC(=O)NC[C@H]1CN(c2ccc(-c3nnc4ncccn34)cc2)C(=O)O1`, the minimum inhibitory concentration (MIC) in series [1] was more than 16 µg/mL; in series [2], 16 µg/mL (≈ 42.1 µM); in series [3], more than 16 µg/mL; in [4], 16 µg/mL (≈ 42.1 µM); in [5], more than 16 µg/mL.
In the case of `CC(=O)NC[C@H]1CN(c2ccc(-c3nnc4ncccn34)cc2)C(=O)O1`, the MIC is 16 µg/mL (≈ 45.4 µM) in series [1]; 8 µg/mL (≈ 22.7 µM) in [2]; more than 16 µg/mL in series [3]; 16 µg/mL (≈ 45.4 µM) in series [4]; 16 µg/mL (≈ 45.4 µM) in [5].
Turning to `O=C(NC[C@H]1CN(c2ccc(-c3nnc4ncccn34)cc2)C(=O)O1)C1CCC1`, the minimum inhibitory concentration (MIC) in series [1] is more than 16 µg/mL; in series [2], 16 µg/mL (≈ 40.8 µM); in series [3], more than 16 µg/mL; in series [4], 16 µg/mL (≈ 40.8 µM); in series [5], more than 16 µg/mL.
Consider `CCCCNC(=O)NC[C@H]1CN(c2ccc(-c3nnc4ncccn34)cc2)C(=O)O1`, for which the MIC in series [1], in series [2], in series [3], in series [4] and in series [5] was more than 16 µg/mL each time.
Take `O=C(NC[C@H]1CN(c2ccc(-c3nnc4ncccn34)cc2)C(=O)O1)c1ccccc1`: the MIC in series [1], in [2], in [3], in series [4] and in [5] was more than 16 µg/mL throughout.
With `CC(C)NC(=O)NC[C@H]1CN(c2ccc(-c3nnc4ncccn34)cc2)C(=O)O1`, the MIC in series [1], in series [2], in series [3], in series [4] and in [5] was more than 16 µg/mL each time.
As for `CC(C)NC(=S)NC[C@H]1CN(c2ccc(-c3nnc4ncccn34)cc2)C(=O)O1`, the minimum inhibitory concentration (MIC) is 16 µg/mL (≈ 38.9 µM) in series [1]; 16 µg/mL (≈ 38.9 µM) in series [2]; more than 16 µg/mL in [3]; 16 µg/mL (≈ 38.9 µM) in series [4]; more than 16 µg/mL in [5].
In the case of `CC(=S)NC[C@H]1CN(c2ccc(-c3nnc4ncccn34)cc2)C(=O)O1`, the MIC in series [1] was 1 µg/mL (≈ 2.71 µM); in series [2], 0.5 µg/mL (≈ 1.36 µM); in series [3], more than 16 µg/mL; in [4], 0.5 µg/mL (≈ 1.36 µM); in [5], 1 µg/mL (≈ 2.71 µM). For the same compound, the Ratio in series [6], in [7] and in [11] was 2 throughout. In series [8], this compound yielded a Stability of 0.3 mL/min/g. Also, the inhibition at 10 µM in [9] was 28%; in [10], 13%; in series [12], 30%; in series [13], 15%; in series [14], 0%.
`O=C(NC[C@H]1CN(c2ccc(-c3nnc4ncccn34)cc2)C(=O)O1)Oc1ccccc1`: the MIC in series [1], in series [2], in series [3], in series [4] and in series [5] was more than 16 µg/mL in each case.
For `CCOC(=O)NC[C@H]1CN(c2ccc(-c3nnc4ncccn34)cc2)C(=O)O1`, the MIC is 16 µg/mL (≈ 41.8 µM) in series [1]; more than 16 µg/mL in [2]; more than 16 µg/mL in series [3]; 16 µg/mL (≈ 41.8 µM) in [4]; more than 16 µg/mL in series [5].
For `CC(C)C(=O)NC[C@H]1CN(c2ccc(-c3nnc4ncccn34)cc2)C(=O)O1`, the MIC was more than 16 µg/mL in [1]; more than 16 µg/mL in series [2]; more than 16 µg/mL in series [3]; 16 µg/mL (≈ 42.1 µM) in series [4]; more than 16 µg/mL in series [5].
For the compound `COC(=O)NC[C@H]1CN(c2ccc(-c3nnc4ncccn34)cc2)C(=O)O1`, the MIC in series [1] is 16 µg/mL (≈ 43.4 µM); in series [2], 16 µg/mL (≈ 43.4 µM); in series [3] it was more than 16 µg/mL; in [4] it was 16 µg/mL (≈ 43.4 µM); in series [5], more than 16 µg/mL.
As to `CCC(=O)NC[C@H]1CN(c2ccc(-c3nnc4ncccn34)cc2)C(=O)O1`, the MIC is 16 µg/mL (≈ 43.7 µM) in series [1]; 16 µg/mL (≈ 43.7 µM) in series [2]; more than 16 µg/mL in series [3]; 16 µg/mL (≈ 43.7 µM) in series [4]; 16 µg/mL (≈ 43.7 µM) in [5].
As for `O=C(NC[C@H]1CN(c2ccc(-c3nnc4ncccn34)cc2)C(=O)O1)C1CC1`, the MIC in series [1] is 16 µg/mL (≈ 42.3 µM); in series [2], 8 µg/mL (≈ 21.1 µM); in series [3], more than 16 µg/mL; in series [4], 8 µg/mL (≈ 21.1 µM); in [5], 16 µg/mL (≈ 42.3 µM).
Consider `CCCCC(=O)NC[C@H]1CN(c2ccc(-c3nnc4ncccn34)cc2)C(=O)O1`, for which the MIC in [1] was more than 16 µg/mL; in [2], 16 µg/mL (≈ 40.6 µM); in series [3], more than 16 µg/mL; in series [4] it was 16 µg/mL (≈ 40.6 µM); in series [5] it was more than 16 µg/mL.
For the compound `CC(C)(C)NC(=O)NC[C@H]1CN(c2ccc(-c3nnc4ncccn34)cc2)C(=O)O1`, the MIC in series [1], in [2], in series [3], in [4] and in [5] was more than 16 µg/mL throughout.
Consider `CCCCNC(=S)NC[C@H]1CN(c2ccc(-c3nnc4ncccn34)cc2)C(=O)O1`, for which the MIC in [1] is 16 µg/mL (≈ 37.6 µM); in series [2] it was 8 µg/mL (≈ 18.8 µM); in series [3], more than 16 µg/mL; in [4] it was 8 µg/mL (≈ 18.8 µM); in series [5], 16 µg/mL (≈ 37.6 µM).
For `CC(=O)NC[C@H]1CN(c2ccc(N3CCOCC3)c(F)c2)C(=O)O1` [LINEZOLID], the MIC in series [2] was 1 µg/mL (≈ 2.96 µM); in series [3], more than 16 µg/mL.
Take `O=C(CCl)NC[C@H]1CN(c2ccc(-c3nnc4ncccn34)cc2)C(=O)O1`: the MIC in [1] was 4 µg/mL (≈ 10.3 µM); in series [2] it was 4 µg/mL (≈ 10.3 µM); in series [3], more than 16 µg/mL; in [4] it was 4 µg/mL (≈ 10.3 µM); in [5], 16 µg/mL (≈ 41.4 µM).
For `COCCNC(=S)NC[C@H]1CN(c2ccc(-c3nnc4ncccn34)cc2)C(=O)O1`, the MIC in series [1] is more than 16 µg/mL; in [2], 8 µg/mL (≈ 18.7 µM); in series [3] it was more than 16 µg/mL; in [4], 16 µg/mL (≈ 37.4 µM); in series [5], more than 16 µg/mL.
